Measured values: PMC6571994 (The Journal of General Physiology, 2019)
Entries after “also recorded” stand apart in the source; their conditions may differ. Like-named read-outs stand apart in the source and are kept apart here. One block for each compound: values may come before it.

How the values were obtained:
purified iNicSnFR3a [1] = experiment: Fluorescence dose–response relations of purified iNicSnFR3a; format: biochemical; settings: for sensitivity of iNicSnFR3a and iNicSnFR3b to other α4β2 agonists: unpublished data; for ΔFmax/F0: excitation 485 nm, 3× PBS, 25°C
[2] = system: T. sp X513 OpuBC homologue; experiment: Isothermal titration calorimetry with purified PBPs; format: binding, Thermoanaerobacter sp X513
[3] = system: iNicSnFR3a_PM expressed in HeLa cells; experiment: Time-resolved fluorescence, iNicSnFR3a_PM in transfected HeLa cells; format: cell-based, human; settings: Fig. 5 E; normalized to nicotine (100 µM)
[4] = system: iNicSnFR3a_ER expressed in HeLa cells; experiment: Time-resolved fluorescence, iNicSnFR3a_ER in transfected HeLa cells; format: cell-based, human; settings: Fig. 5 E; normalized to nicotine (100 µM)
iNicSnFR3a = experiment: Stopped-flow kinetics of ligand binding to iNicSnFR3a
purified iNicSnFR3a [5] = experiment: Isothermal titration calorimetry with purified iNicSnFR3a; format: binding; settings: PBS, 25°C
In short: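 Calorimetric titration: 100 µM protein in the cell titrated with 1 mM test ligand in PBS at 25°C. Binding isotherm yields equilibrium dissociation constant and stoichiometry (moles ligand per mole protein).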

[6] = system: iNicSnFR3 biosensors targeted to the ER; format: cell-based
iNicSnFR1 = settings: read-out: apparent nicotine EC50
[7] = system: iNiSnFR3a_Y357A_PM in HeLa cells; settings: concentrations ≤300 µM
[8] = system: AAV_iNicSnFR3b_ER in cultured mouse hippocampal neurons
[9] = system: iNicSnFR3a_ER in human dopaminergic neurons
[10] = system: _ER constructs in HeLa cells and hippocampal neurons; settings: applied [nicotine] ≤ 5 µM; mean ± SEM, n = 8 cells
[11] = system: _PM constructs in HeLa cells and hippocampal neurons; settings: applied [nicotine] ≤ 5 µM; mean ± SEM, n = 8 cells
[12] = cited from earlier work; for pKa: no reference printed; for logD7.4: ref Smith et al., 2012
[13] = cited from earlier work
[14] = system: AAV2/1.syn1.iNicSnFR3b_ER in cultured hippocampal neurons; experiment: Time-resolved fluorescence, iNicSnFR3b_ER in cultured hippocampal neurons; format: cell-based, mouse; settings: compared with nicotine responses and with varenicline responses on the PM
[15] = system: iNicSnFR3a and iNicSnFR3b in HeLa cells and neurons; format: cell-based
α4β2 nAChRs [16] = settings: ref Turner et al., 2011; Marks et al., 2015; Govind et al., 2017; cited from earlier work
α4β2 nAChRs [17] = settings: cited from earlier work
α7 nAChRs = settings: cited from earlier work
[18] = ref Coe et al., 2005, Mihalak et al., 2006

SMILES: c1cncc(OC[C@@H]2CCN2)c1 [A-85380]
sensitivity of iNicSnFR3a and iNicSnFR3b to other α4β2 agonists (purified iNicSnFR3a [1]): less sensitive

binding to the purified protein [2]: bind to this protein
SMILES: CC(=O)OCC[N+](C)(C)C [ACh, acetylcholine]
fluorescence increases [3]: comparable fluorescence increases | fluorescence increases [4]: only nicotine evoked fluorescence increases

binding to the purified protein [2]: bind to this protein
SMILES: C[N+](C)(C)CC(=O)O [betaine]

EC50 for choline relative to nicotine (purified iNicSnFR3a [1]; Fig. 2 C): more than fourfold greater | binding to the purified protein [2]: bind to this protein
SMILES: C[N+](C)(C)CCO [choline]

SMILES: CN1C(=O)CC[C@H]1c1cccnc1 [cotinine]
ΔF (purified iNicSnFR3a [1]; Fig. 2 C): near-zero ΔF values

SMILES: O=c1cccc2n1C[C@@H]1CNC[C@H]2C1 [cytisine]
sensitivity of iNicSnFR3a and iNicSnFR3b to other α4β2 agonists (purified iNicSnFR3a [1]): less sensitive

SMILES: c1cnc2c(c1)O[C@H]1CCN3CC[C@@]1(C2)C3 [dianicline]
sensitivity of iNicSnFR3a and iNicSnFR3b to other α4β2 agonists (purified iNicSnFR3a [1]): less sensitive

SMILES: CN1CCC[C@H]1c1cccnc1 [nicotine, (—)–Nicotine]
decrease in EC50 as the pH is increased from 6.0 to 9.0 (purified iNicSnFR3a [1]; Fig. 3 I): ~20 fold | EC50 for nicotine relative to EC50 for N’MeNic (purified iNicSnFR3a [1]; pH 6.0 to 9.0, Fig. 3 I): 1.25- to 2 fold | ΔFmax/F0 (purified iNicSnFR3a [1]; pH 7.5): 14.5 | ΔFmax/F0 (purified iNicSnFR3a [1]; pH 9.0): 3.5 | koff-ext (extrapolation to zero [nicotine]) (iNicSnFR3a; 25°C, PBS): 2.0 s⁻¹ | Kd (iNicSnFR3a; read-out: equilibrium-binding constant Kd = koff/kon, stopped-flow): 29 µM | Kd (purified iNicSnFR3a [5]): 10 ± 2.5 µM | fluorescence increases [3]: comparable fluorescence increases | fluorescence increases [4]: only nicotine evoked fluorescence increases | [nicotine] in the ER versus the extracellular value [6]: within twofold; also recorded: less than twofold | time for nicotine to leave the ER after removal from the extracellular solution [6]: ≤ 10 s | EC50 (iNicSnFR1): 250 µM | nicotine-induced ΔF [7]: no detectable nicotine-induced ΔF | diffusion constant [8]: ~1 µm^2/ms | time scale of complete response ([8]; cell in ROI 3, ∼150 µm from the pipette tip): ~10 s | time of fluorescence increase ([8]; cell within 10 µm of the pipette tip): < 1 s | maximum ΔF/F0 [9]: 3–4 | slope [ΔF/F0]/[nicotine] ([9]; [nicotine] ≤ 5 µM, Fig. 6 F inset): 0.087 µM⁻¹ | EC50 ([9]; read-out: [nicotine] giving half-ΔFmax/F0): ~20 µM | [ΔF/F0]/[nicotine] [10]: 0.075 ± 0.019 µM⁻¹ | [ΔF/F0]/[nicotine] [11]: 0.063 ± 0.13 µM⁻¹ | pKa [12]: 7.5–8 | pKa ([12]; listed as Nicotine): 7.5–8.1 | logD7.4 [12]: −0.04 | half-time of metabolism ([13]; in humans, ref Benowitz et al., 1991): ~20 min | peak [nicotine] in the plasma and brain of a smoker ([13]; ref Benowitz et al., 1991, Rollema et al., 2010): ~1 µM

SMILES: c1cnc2cc3c(cc2n1)[C@@H]1CNC[C@H]3C1 [varenicline]
agonist character for iNicSnFR3 fluorescence (purified iNicSnFR3a [1]): highly potent full agonist | varenicline EC50 relative to nicotine (purified iNicSnFR3a [1]; purified iNicSnFR3a): approximately sixfold less | inferred Kd relative to nicotine (iNicSnFR3a; stopped-flow): approximately threefold less | Kd (purified iNicSnFR3a [5]): 3.5 µM | growth and decay phases of the ER varenicline-induced fluorescence [14]: clearly slower | time for varenicline to leave the ER after leaving the external solution ([6]; clinically relevant sub-µM concentrations): at most 60 s | EC50 [15]: 1 to 4 µM | pKa [12]: 9.5–10 | logD7.4 [12]: −1.27 | half-life ([13]; human plasma, ref Faessel et al., 2006): ~24 h | effect of exposure on α4β2 nAChRs (α4β2 nAChRs [16]): up-regulates | agonist type (α4β2 nAChRs [17]; no reference printed): partial agonist | potency relative to ACh (α4β2 nAChRs [17]; [18]): more potent than ACh | agonist type (α7 nAChRs; no reference printed): full agonist | potency relative to ACh (α7 nAChRs; [18]): more potent than ACh
